# From article PMC12334608 (Nature Communications, 2025)
# Positions count from the first letter of the chain named. Several values for one entry are separate records, joined by “and”; a condition that tells them apart may be missing. Identical values can stand only once.
# How the values were obtained:
# [1] = target: T1, ACOX-1.1 (Caenorhabditis elegans, UniProt O62140); experiment: Enzyme-coupled kinetic assay, wild-type ACOX-1.1 as purified; assay type: biochemical, C. elegans
# T1 sequence (O62140 1-674): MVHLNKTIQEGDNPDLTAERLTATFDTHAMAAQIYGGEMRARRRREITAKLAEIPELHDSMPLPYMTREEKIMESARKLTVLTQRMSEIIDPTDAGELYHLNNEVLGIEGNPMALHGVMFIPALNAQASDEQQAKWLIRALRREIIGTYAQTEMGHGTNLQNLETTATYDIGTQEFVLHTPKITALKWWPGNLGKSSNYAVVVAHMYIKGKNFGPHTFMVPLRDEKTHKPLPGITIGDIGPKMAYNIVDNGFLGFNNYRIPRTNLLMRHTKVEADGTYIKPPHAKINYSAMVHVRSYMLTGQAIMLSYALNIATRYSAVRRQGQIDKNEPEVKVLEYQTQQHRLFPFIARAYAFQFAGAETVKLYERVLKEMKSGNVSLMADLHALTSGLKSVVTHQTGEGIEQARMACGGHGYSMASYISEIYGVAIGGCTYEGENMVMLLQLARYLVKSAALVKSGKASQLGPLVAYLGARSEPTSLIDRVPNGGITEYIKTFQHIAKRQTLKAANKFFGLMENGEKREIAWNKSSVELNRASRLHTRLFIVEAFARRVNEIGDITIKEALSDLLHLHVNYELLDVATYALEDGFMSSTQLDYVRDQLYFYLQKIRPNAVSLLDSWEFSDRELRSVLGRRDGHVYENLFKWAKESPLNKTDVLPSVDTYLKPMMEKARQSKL
# [2] = target: T2, apo ACOX-1.1 (Caenorhabditis elegans, UniProt O62140); experiment: Enzyme-coupled kinetic assay, wild-type apo ACOX-1.1; assay type: biochemical, C. elegans; details: EC50 for ATP
# T2 sequence (O62140 1-674): T1 sequence (O62140 1-674)
# [3] = target: T2, apo ACOX-1.1; experiment: FAD and ATP dissociation constants by fluorescence polarization; assay type: binding, C. elegans; details: KD of ACOX-1.1 for ATP, 4 μM apo ACOX-1.1, 100 nM FAD; 95% CI: 6.1–27.5 μM
# [4] = test system: ACOX-1.1(R536E); experiment: Enzyme-coupled kinetic assay, ACOX-1.1; assay type: biochemical, C. elegans; details: 10 μM FAD, various ATP
# Procedure, shortened: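 Coupled H2O2 assay on a plate reader using the mutant enzyme (250 nM final). […] Peroxide was coupled through 4-aminoantipyrine (0.82 mM final), phenol (10.6 mM final) and peroxidase, read at 500 nm. Substrate was 25 µM lauroyl-CoA in 50 mM Tris-HCl pH 7.5, 150 mM NaCl, 10 mM MgCl2. Initial rate was taken over a 30 s window at 25–26 °C.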
# [5] = target: T3, ACOX-1.1(R295Q) (Caenorhabditis elegans, UniProt O62140, R295Q); experiment: Enzyme-coupled kinetic assay, ACOX-1.1; assay type: biochemical, C. elegans
# T3 sequence (O62140 1-674 R295Q): T1 sequence (O62140 1-674) with R295Q
# [6] = target: T4, ACOX-1.1(R295A) (Caenorhabditis elegans, UniProt O62140, R295A); experiment: Enzyme-coupled kinetic assay, ACOX-1.1; assay type: biochemical, C. elegans
# T4 sequence (O62140 1-674 R295A): T1 sequence (O62140 1-674) with R295A
# [7] = target: T1, ACOX-1.1; experiment: Analysis of enzyme activity; assay type: biochemical, C. elegans; details: 10 μM FAD, 350 μM ATP
# [8] = target: aspartate transcarbamoylase; details: read-out: KD of the high-affinity ATP site; ATP-activated aspartate transcarbamoylase; cited from earlier work
compound,measurement,setting,value
Nc1ncnc2c1ncn2[C@@H]1O[C@H](COP(=O)(O)OP(=O)(O)OP(=O)(O)O)[C@@H](O)[C@H]1O [ATP],EC50,[1],249 µM
same,EC50,"[2]; 10 μM FAD, 95% CI: 54.8–87.1 μM",69.4 µM and ~69.4 µM
same,EC50,"[2]; 200 μM FAD, 95% CI: 40.5–328.8 μM",111 µM
same,Kd,[3],20.7 µM
same,response of enzyme activity to ATP,[4],do not respond to ATP
same,response of enzyme activity to ATP,[5],do not respond to ATP
same,response of enzyme activity to ATP,[6],do not respond to ATP
same,effect on rate of product formation (HPLC),[7],increases the rate of product formation
same,Kd,[8],100 to 200 µM
